# RORA act: activators of orphan receptor RORA, primary screen, cell-based, luminescence; hit rate 1.5% among 65,000; CHO-K1 Gal4-RORA LBD luciferase reporter; percent increase over mock-subtracted basal signal; activation, % at 10 µM; Nuclear receptor ROR-alpha (Homo sapiens), P35398;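 active means activation above the mean of all tested compounds plus 3 SD, cut at about 49% in these data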
# M1 agonist: M1 muscarinic receptor agonists, primary screen, CHO-M1 cells, Fluo-4 calcium, agonist mode; Fluo-4 calcium fluorescence; stronger effect = higher value; B-score at 10 µM; hit rate 3% among 64,000; Muscarinic acetylcholine receptor M1;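 active means fluorescence rise, raw or as B-score row- and column-corrected plate score, outside the 99.7% band of its plate's samples, either direction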
# M1 antag: antagonists of rat M1 muscarinic receptor; Muscarinic acetylcholine receptor M1 (Rattus norvegicus), P08482; CHO-M1 cells, Fluo-4 calcium, ACh EC80 antagonist mode; stronger effect = lower value; B-score at 10 µM; hit rate 3.4% among 64,000;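 active means calcium fluorescence response, raw or row-and-column corrected B-score, differing from the plate sample mean either way at a set confidence level, mostly lower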
# Target sequence (P08482 whole entry, looked up): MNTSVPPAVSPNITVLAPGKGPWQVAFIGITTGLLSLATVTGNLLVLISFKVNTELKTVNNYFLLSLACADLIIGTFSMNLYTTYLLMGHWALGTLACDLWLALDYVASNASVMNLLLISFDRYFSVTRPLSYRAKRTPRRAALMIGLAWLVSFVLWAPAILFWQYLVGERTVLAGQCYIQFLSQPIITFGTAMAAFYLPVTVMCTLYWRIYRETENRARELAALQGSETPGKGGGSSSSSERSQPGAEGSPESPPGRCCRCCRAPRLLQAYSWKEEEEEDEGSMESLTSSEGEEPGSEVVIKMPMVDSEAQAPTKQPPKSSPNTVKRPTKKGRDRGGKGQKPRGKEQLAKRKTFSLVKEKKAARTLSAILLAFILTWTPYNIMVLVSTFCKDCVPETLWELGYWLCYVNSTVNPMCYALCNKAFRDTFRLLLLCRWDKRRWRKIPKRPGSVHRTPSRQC
# mHtt clearance: clearance of mutant huntingtin inclusions, primary screen, imaging, HeLa Exon1htt(103Q)mCFP, confocal imaging; aggregate imaging; zero = plate's median compound well; inhibition, % at 1.5 µM; hit rate 0.42% among 47,000; AID 853, 2007;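 active means inhibition of aggregate fluorescence above about 70%, also judged a hit by eye on the cell image, limit read from the data, passing the limit was not always enough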;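 further: cells exposed to compound for three days before fixation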
# D1 allo mod: D1 CRE-luciferase signal change, two-sided – cell-based, HEK293 D1, dopamine EC30, D1 allosteric modulator project, primary screen; hit rate 5.9% among 58,000; B-score at 10 µM; D(1A) dopamine receptor (Homo sapiens), P21728; dopamine EC30 potentiation; actives deviate in either direction; AID 641, 2007;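 active means luminescence count or its row- and column-corrected plate score outside the 99.7% band of the plate's sample wells, on either side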
# SF1 activator: activators of human SF-1, primary screen, cell-based, CHO-K1, Gal4-SF-1 LBD, luciferase luminescence. CHO-K1 Gal4-SF-1 LBD luciferase reporter; % increase over DMSO SF-1-specific signal. activation, % at 10 µM. hit rate 1.9% among 65,000. AID 522, 2006;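 active means activation above the mean activation of all tested compounds plus 3 SD, cut at about 50% in these data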
#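 Assay system: CHO-K1 cells co-transfected with Gal4 DBD–human SF-1 LBD, 5xGal4 luciferase reporter / Input: 4,000 cells per well / Incubation: 20 h compound exposure at 37 °C after 1 h cell settling / Detection: SteadyLite luciferase luminescence / Control set: DMSO negative control and −SF1 background wells / Replication: one test per compound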
# Hits are given with their value; . = inactive; ? = inconclusive; / = no result given. Rows were chosen to be rich in hits. Some 11% of all compounds tested hit in one or more screens of this group.
SMILES,RORA act,M1 agonist,M1 antag,mHtt clearance,D1 allo mod,SF1 activator
COc1cc(C(=O)OCC(=O)c2cc(C)n(C)c2C)cc(OC)c1OC,.,.,.,.,.,51.7
CCC(C)n1c(C)nc2c(c1=O)c1nc3ccccc3nc1n2-c1ccc2c(c1)OCCO2 (centres undefined),.,.,.,/,-5.27,.
CN(CCC#N)C(=O)CSc1ncnc2sc(-c3ccccc3)cc12,52,.,.,/,.,.
Cc1ccc2c(CC(=O)OC(C)C(=O)NCc3ccc4c(c3)OCO4)coc2c1 (centres undefined),.,.,.,.,.,.
Cc1cc(=O)oc2cc(OCc3ccc(S(=O)(=O)N4CCOCC4)cc3)ccc12,.,.,.,.,.,.
Cc1ccc(S(=O)(=O)Cn2nnnc2C(c2ccc(F)cc2)N2CCC(C(N)=O)CC2)cc1 (centres undefined),.,.,.,?,.,.
CCOC(=O)c1cccc(Nc2nc(C)cc(C)n2)c1,.,.,.,.,.,.
CC(=O)Nc1cccc(-c2nnc(-c3ccccc3)o2)c1,.,.,.,/,.,50.6
C=CCn1cc(C(=O)NCCCOC)c(=O)c2cc(S(=O)(=O)N3CCC(C)CC3)ccc21,.,.,.,/,4.1,.
O=C(c1cccs1)N1CCN(CCc2ccccc2)CC1,.,.,.,.,.,.
O=C(Cn1cccc1C(=O)c1ccccc1)NCc1ccco1,.,.,.,.,-3.54,.
CC(=O)Nc1ccccc1NC(=O)C(F)(F)F,.,.,1.8,.,.,.
O=C(NCc1ccco1)c1cc(-c2ccc3c(c2)OCO3)on1,51,.,.,.,.,.
COc1ccc2nc3sc(C(=O)NCc4cccs4)c(N)c3cc2c1,.,.,.,/,.,74.4
O=C(Nc1nc2c(s1)CCCC2)c1ccc(Br)o1,.,.,.,.,.,.
C/C(N)=C(/C#N)C(=O)CSc1nnc(Nc2cccc(C)c2C)s1,.,.,.,.,.,57.9
Cc1cnnn1-c1ccc(C(=O)CCl)cc1,/,/,/,.,/,/
O=C(CC1Nc2ccccc2NC1=O)NCc1cccnc1 (centres undefined),.,.,1.43,.,.,.
O=C(Nc1ccc2c(c1)OCCO2)NC1CCCCC1,.,.,.,.,-3.1,.
O=C(NC1CCCC1)C1CCCN1C(=O)Nc1ccc(Cl)cc1 (centres undefined),.,.,.,.,.,.
COc1cc(C)nc(OCCNS(=O)(=O)c2cc(C)ccc2C)n1,.,.,.,/,.,.
CC(CN1CCCC(C(N)=O)C1)c1ccccc1 (centres undefined),.,.,.,.,-3.43,.
CCOC(=O)c1ccc(NC(=O)CN(Cc2ccc(Cl)cc2)S(C)(=O)=O)cc1,/,/,/,.,/,/
COc1ccc(-c2cc(C(=O)NCC(C)C)no2)cc1,.,.,.,/,/,.
COc1ccccc1OCc1ccc(C(=O)n2nc(C)c(Cl)c2C)o1,.,.,.,.,.,.
SMILES,RORA act,M1 agonist,M1 antag,mHtt clearance,D1 allo mod,SF1 activator
CC1CCN(S(=O)(=O)c2ccc(S(=O)(=O)NCC(=O)C(C)(C)C)cc2)CC1,.,.,.,.,.,.
Cc1nnc(NC(=O)Cc2ccc(OCc3c(C)noc3C)cc2)s1,.,.,.,.,-3.1,.
COCCn1c(SCc2nc3ccccc3s2)nc2ccccc21,.,.,.,/,.,50.3
O=C(COc1cccc2cccnc12)Nc1nccs1,74.9,.,.,/,.,.
Cc1c(C2Nc3ccccc3NC3=C2C(=O)CC(C)(C)C3)cnn1C (centres undefined),.,.,.,/,.,.
O=C1c2ccccc2C(=O)N1CCN1CCc2ccccc21,.,.,.,.,.,52
Cc1ccc(CNC(=O)CN(C)S(=O)(=O)c2cccc3nsnc23)cc1,.,.,.,/,.,.
COc1ccccc1-n1cnc2cc(NCc3ccco3)ccc21,50.3,.,.,?,.,55.7
c1ccc(-c2ccc(-c3ccccn3)nn2)nc1,.,.,.,/,-8.69,.
Cc1ccc2nc(NC(=O)c3ccc(Cl)s3)sc2c1,86,.,.,.,.,54
S=C1NCCOCCOCCOCCOCCNC(=S)NCCOCCOCCOCCOCCN1,/,/,/,78,/,/
Cc1cc(-c2cc(-c3ccc(Cl)cc3)nc(N)c2C#N)co1,.,.,.,.,/,.
O=C(Nc1ccc(-c2cn3ccsc3n2)cc1)C1CCCC1,.,.,.,.,.,58.5
Cc1cc(NC(=O)NC2CCCN2S(=O)(=O)c2ccc(Cl)cc2)no1 (centres undefined),.,.,.,/,.,.
CCc1nn(CC(=O)NCCCN(CC)Cc2ccccc2)c(=O)c2cc3sccc3n12,.,.,.,.,-4.58,.
CCn1cc(C(=O)NC2CCCCC2C)c(=O)c2ccc(C)nc21 (centres undefined),.,.,.,.,.,.
O=C(Nc1ccc2c(c1)OCCO2)C1CCC1,.,.,.,.,.,.
Cn1c(-c2ccccc2)cnc1SCc1nc2ccccc2c(=O)[nH]1,.,.,.,.,.,68.9
CCN1CCN(c2ncnc3c2sc2nc(N4CCOCC4)c4c(c23)CCC4)CC1,.,.,.,/,/,.
C=CCn1sc(=N)c(C#N)c1N,.,.,.,/,/,.
COC(=O)c1cc(OC)c(OC)cc1NC(=O)c1c(-c2ccccc2Cl)noc1C,.,.,.,.,.,.
CCCC(=O)N1CCN(c2ccc(NC(=O)c3ccccc3)cc2)CC1,.,.,.,?,.,.
CCCCCCNS(=O)(=O)c1nc2nc(C)cc(C)n2n1,.,.,.,/,.,.
COc1ccc(CCC(=O)Nc2ccc(-c3noc(-c4ccc(OC)c(OC)c4)n3)cc2)cc1,.,.,.,.,.,75.4
CSc1ncccc1C(=O)OCC(=O)NC1CCS(=O)(=O)C1 (centres undefined),.,.,.,.,/,.
SMILES,RORA act,M1 agonist,M1 antag,mHtt clearance,D1 allo mod,SF1 activator
Cc1nc2ccc(C(=O)c3ccccc3)cc2[nH]1,.,.,.,/,.,56.9
CCc1nc(SCC(N)=O)c2c(=O)n(C)c(=O)n(C)c2n1,.,.,.,?,.,.
C=CCNc1ncnc2c1cnn2-c1ccc(OC)cc1,.,.,.,.,.,.
COc1ccc(OCc2ccc(C(=O)O)cc2)cc1,.,.,.,/,/,63.7
COc1ccc(-n2nnnc2SCc2nc3ccccc3s2)cc1,/,/,/,.,/,/
CCCOc1ccc(S(=O)(=O)n2cc(Br)c(=O)[nH]c2=O)cc1,50,.,.,/,/,.
CSc1nnc2c(n1)OC(C1CC=C(C)CC1)Nc1ccccc1-2 (centres undefined),.,.,.,/,.,.
CCOC(=O)COc1ccc(C(=O)NC2CCCCC2)cc1,.,.,.,/,-5.63,.
CCN1CCN(Cc2ccc(NC(=O)Nc3ccccc3OC)cc2)CC1,49,.,.,/,.,.
CCOC(=O)c1[nH]c(C)c(C(=O)OCC)c1C,.,.,.,/,.,.

# Source: PubChem (several laboratories)
